Source: ChEMBL document CHEMBL1649122, “Abc1p is a multidrug efflux transporter that tips the balance in favor of innate azole resistance in Candida krusei” (2009)
In brackets after ≈: the same amount, converted by molar mass. Activity calls are given as the source filed them. No cut-off for these calls is given here. *1 amine or outer side, *2 acyl side, *3 side chain or, on linkers, in order; H or OH if unused. Where a SMILES comes first, the peptide text is derived from it. [ ]: non-standard residue; d: D form. X1 = CC[C@@H](C)[C@@H](O[*:1])C(=O)[*:2]; NMeVal(β-OH) = CN[C@H](C(=O)O)C(C)(C)O; NMeF = CN[C@@H](Cc1ccccc1)C(=O)O; aIle = CC[C@@H](C)[C@H](N)C(=O)O; NMeV = CN[C@H](C(=O)O)C(C)C

Tests used:
Pichia kudriavzevii [1] = assay: Antimicrobial activity against Candida krusei IFO0011 after 48 hrs by liquid microdilution assay; format: functional; details: IFO0011, 48 h
How it was run: (§1)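 Liquid broth microdilution susceptibility assay in CSM medium at pH 7.0, which was also the medium used for the expression studies. Fungal strains were maintained in YPD. The S. cerevisiae test strains carry C. krusei ABC1 or fungal ERG11 alleles integrated at the chromosomal PDR5 locus.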

Pichia kudriavzevii [2] = assay: Increase in ERG11 mRNA expression in Candida krusei B2399 at > 200 ug/ml after up to 320 mins by hot-phenol extraction based Northern blotting; format: functional, organism-based
How it was run: (§2)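 Northern blot. Logarithmically grown C. krusei B2399 was exposed to azoles for 60 min (FLC 1x MIC; VRC, MCZ, ITC 2x MIC) or to FLC at 1x MIC over a time course. About 100 OD units of cells were harvested. Total RNA was extracted with hot phenol, and 10 µg was run on 1.2% denaturing agarose. Blots were probed with radiolabelled ABC1 or ERG11, with ACT1 as internal control.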

Saccharomyces cerevisiae [3] = assay: Fold resistant, ratio of MIC for Saccharomyces cerevisiae isolate ADdelta overexpressing Candida krusei ERG11g to MIC for Saccharomyces cerevisiae isolate ADdelta overexpressing Abc1p; format: functional
How it was run: (§3)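 Fold resistance is the ratio of azole MICs between S. cerevisiae overexpressing strains. The MICs were measured by liquid broth microdilution in CSM medium at pH 7.0. The ERG11 or ABC1 constructs are integrated at the PDR5 locus.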

[4] = biological target: ATP binding cassette transporter Abc1p (Issatchenkia orientalis) (UniProt Q09GQ4); assay: Inhibition of Candida krusei ABC1 expressed in Saccharomyces cerevisiae isolate ADdelta at 23 nM; details: Pichia kudriavzevii
Saccharomyces cerevisiae [5] = assay: Antimicrobial activity against Saccharomyces cerevisiae isolate AD overexpressing Candida krusei ERG11C after 48 hrs by liquid microdilution assay; format: functional; how it was run: as §1
Pichia kudriavzevii [6] = assay: Antimicrobial activity against Candida krusei NZCDC 89.021 after 48 hrs by liquid microdilution assay; format: functional; details: NZCDC 89.021, 48 h; how it was run: as §1
Pichia kudriavzevii [7] = assay: Antimicrobial activity against Candida krusei B2399 after 48 hrs by CLSI method; format: functional; details: B2399, 48 h
How it was run: (§4)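 Azole MICs were determined by the CLSI M27-A2 broth microdilution reference method. They were interpreted against the CLSI breakpoints. Strains were maintained in YPD medium (1% yeast extract, 2% peptone, 2% glucose).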

Saccharomyces cerevisiae [8] = assay: Fold resistant, ratio of MIC for Saccharomyces cerevisiae isolate ADdelta overexpressing Candida krusei ERG11C to MIC for Saccharomyces cerevisiae isolate ADdelta overexpressing Abc1p; format: functional; how it was run: as §3
Pichia kudriavzevii [9] = assay: Antimicrobial activity against Candida krusei B2399 after 48 hrs by liquid microdilution assay; format: functional; details: B2399, 48 h; how it was run: as §1
Saccharomyces cerevisiae [10] = assay: Antimicrobial activity against Saccharomyces cerevisiae isolate ADdelta overexpressing Candida albicans ERG11A after 48 hrs by liquid microdilution assay; format: functional; how it was run: as §1
Pichia kudriavzevii [11] = assay: Antimicrobial activity against Candida krusei IFO0011 after 48 hrs by CLSI method; format: functional; details: IFO0011, 48 h; how it was run: as §4
Pichia kudriavzevii [12] = assay: Antimicrobial activity against Candida krusei NZCDC 89.221 after 48 hrs by CLSI method; format: functional; how it was run: as §4
Saccharomyces cerevisiae [13] = assay: Antimicrobial activity against Saccharomyces cerevisiae isolate ADdelta overexpressing Saccharomyces cerevisiae ERG11 after 48 hrs by liquid microdilution assay; format: functional; how it was run: as §1
[14] = biological target: ATP binding cassette transporter Abc1p (Issatchenkia orientalis) (UniProt Q09GQ4); assay: Inhibition of Candida krusei B2399 Abc1p assessed as fractional inhibitory concentration index at 2.5 ug/ml after 48 hrs by checkerboard susceptibility assay; details: Pichia kudriavzevii
How it was run: (§5)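 Checkerboard susceptibility assay combining the Abc1p inhibitor with FLC or ITC. MICs were determined at various inhibitor concentrations. The fractional inhibitory concentration index was calculated for each combination.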

Pichia kudriavzevii [15] = assay: Antimicrobial activity against Candida krusei NZCDC 90.147 after 48 hrs by liquid microdilution assay; format: functional; details: NZCDC 90.147, 48 h; how it was run: as §1
Pichia kudriavzevii [16] = assay: Antimicrobial activity against Candida krusei NZCDC 89.102 after 48 hrs by CLSI method; format: functional; how it was run: as §4
Pichia kudriavzevii [17] = assay: Antimicrobial activity against Candida krusei NZCDC 89.102 after 48 hrs by liquid microdilution assay; format: functional; details: NZCDC 89.102, 48 h; how it was run: as §1
Saccharomyces cerevisiae [18] = assay: Antimicrobial activity against Saccharomyces cerevisiae isolate ADdelta overexpressing Abc1p after 48 hrs by liquid microdilution assay; format: functional; how it was run: as §1
Pichia kudriavzevii [19] = assay: Antimicrobial activity against Candida krusei NZCDC 89.221 after 48 hrs by liquid microdilution assay; format: functional; details: NZCDC 89.221, 48 h; how it was run: as §1
[20] = biological target: ATP binding cassette transporter Abc1p (Issatchenkia orientalis) (UniProt Q09GQ4); assay: Inhibition of Candida krusei […] expressed in Saccharomyces cerevisiae isolate ADdelta assessed as fractional inhibitory concentration index at 2.5 ug/ml after 48 hrs by checkerboard susceptibility assay; details: Pichia kudriavzevii; how it was run: as §5
Pichia kudriavzevii [21] = assay: Antimicrobial activity against Candida krusei NZCDC 89.021 after 48 hrs by CLSI method; format: functional; details: NZCDC 89.021, 48 h; how it was run: as §4
Pichia kudriavzevii [22] = assay: Increase in ERG11 mRNA expression in Candida krusei B2400 at MIC concentration after 80 mins by hot-phenol extraction based Northern blotting; format: functional, organism-based
Pichia kudriavzevii [23] = assay: Increase in ERG11 mRNA expression in Candida krusei B2399 at MIC concentration after 1 hr by hot-phenol extraction based Northern blotting; format: functional, organism-based; how it was run: as §2
Pichia kudriavzevii [24] = assay: Antimicrobial activity against Candida krusei NZCDC 90.147 after 48 hrs by CLSI method; format: functional; how it was run: as §4
Saccharomyces cerevisiae [25] = assay: Fold resistant, ratio of MIC for Saccharomyces cerevisiae isolate ADdelta overexpressing Saccharomyces cerevisiae ERG11 to MIC for Saccharomyces cerevisiae isolate ADdelta overexpressing Abc1p; format: functional; how it was run: as §3
Pichia kudriavzevii [26] = assay: Increase in ABC1 mRNA expression in Candida krusei B2399 at MIC concentration after 320 mins by hot-phenol extraction based Northern blotting; format: functional, organism-based; how it was run: as §2
Saccharomyces cerevisiae [27] = assay: Fold resistant, ratio of MIC for Saccharomyces cerevisiae isolate ADdelta overexpressing Candida albicans ERG11A to MIC for Saccharomyces cerevisiae isolate ADdelta overexpressing Abc1p; format: functional; how it was run: as §3
Saccharomyces cerevisiae [28] = assay: Antimicrobial activity against Saccharomyces cerevisiae isolate ADdelta overexpressing Candida krusei ERG11g after 48 hrs by liquid microdilution assay; format: functional; how it was run: as §1
[29] = biological target: ATP binding cassette transporter Abc1p (Issatchenkia orientalis) (UniProt Q09GQ4); assay: Inhibition of Candida krusei ABC1 expressed in Saccharomyces cerevisiae isolate ADdelta at 620 nM; details: Pichia kudriavzevii
How it was run: (§6)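 Agarose disk-diffusion test of S. cerevisiae AD overexpressing C. krusei Abc1p, with the parent AD strain as comparison. Cells were pregrown from YPD overnight into CSM to mid-log at 30°C. They were seeded at OD600 0.008 in CSM with 0.6% agarose, overlaid on CSM agar (pH 7.0). Paper disks carrying set nmol amounts of xenobiotic were applied, and plates were incubated at 30°C for 48 h before reading growth inhibition zones.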

[30] = biological target: ATP binding cassette transporter Abc1p (Issatchenkia orientalis) (UniProt Q09GQ4); assay: Inhibition of Candida krusei ABC1 expressed in Saccharomyces cerevisiae isolate ADdelta at 0.24 nM; details: Pichia kudriavzevii
[31] = biological target: ATP binding cassette transporter Abc1p (Issatchenkia orientalis) (UniProt Q09GQ4); assay: Inhibition of Candida krusei ABC1 expressed in Saccharomyces cerevisiae isolate ADdelta at 12 nM; details: Pichia kudriavzevii; how it was run: as §6
[32] = biological target: ATP binding cassette transporter Abc1p (Issatchenkia orientalis) (UniProt Q09GQ4); assay: Inhibition of Candida krusei ABC1 expressed in Saccharomyces cerevisiae isolate ADdelta at 2.5 uM; details: Pichia kudriavzevii; how it was run: as §6
[33] = biological target: ATP binding cassette transporter Abc1p (Issatchenkia orientalis) (UniProt Q09GQ4); assay: Inhibition of Candida krusei ABC1 expressed in Saccharomyces cerevisiae isolate ADdelta at 7 nM; details: Pichia kudriavzevii

OC(Cn1cncn1)(Cn1cncn1)c1ccc(F)cc1F [FLUCONAZOLE]
MIC (Pichia kudriavzevii [1]): 256 µg/mL (≈ 836 µM)
Activity (Pichia kudriavzevii [2]): inactive
ratio (Saccharomyces cerevisiae [3]): 128
Activity [4]: inactive
MIC (Saccharomyces cerevisiae [5]): 4 µg/mL (≈ 13.1 µM)
MIC (Pichia kudriavzevii [6]): 256 µg/mL (≈ 836 µM)
MIC (Pichia kudriavzevii [7]): 32 µg/mL (≈ 104 µM)
ratio (Saccharomyces cerevisiae [8]): 8
MIC (Pichia kudriavzevii [9]): 256 µg/mL (≈ 836 µM)
MIC (Saccharomyces cerevisiae [10]): 2 µg/mL (≈ 6.53 µM)
MIC (Pichia kudriavzevii [11]): 128 µg/mL (≈ 418 µM)
MIC (Pichia kudriavzevii [12]): 32 µg/mL (≈ 104 µM)
MIC (Saccharomyces cerevisiae [13]): 2 µg/mL (≈ 6.53 µM)
fractional inhibitory concentration index (FICI) [14]: 0.35
MIC (Pichia kudriavzevii [15]): 256 µg/mL (≈ 836 µM)
MIC (Pichia kudriavzevii [16]): 32 µg/mL (≈ 104 µM)
MIC (Pichia kudriavzevii [17]): 256 µg/mL (≈ 836 µM)
MIC (Saccharomyces cerevisiae [18]): 0.5 µg/mL (≈ 1.63 µM)
MIC (Pichia kudriavzevii [19]): 256 µg/mL (≈ 836 µM)
fractional inhibitory concentration index (FICI) [20]: 0.112
MIC (Pichia kudriavzevii [21]): 32 µg/mL (≈ 104 µM)
Activity (Pichia kudriavzevii [22]): Active
Activity (Pichia kudriavzevii [23]): Active
MIC (Pichia kudriavzevii [24]): 128 µg/mL (≈ 418 µM)
ratio (Saccharomyces cerevisiae [25]): 4
Activity (Pichia kudriavzevii [26]): Active
ratio (Saccharomyces cerevisiae [27]): 4
MIC (Saccharomyces cerevisiae [28]): 64 µg/mL (≈ 209 µM)

CN1CCN(CCCN2c3ccccc3Sc3ccc(C(F)(F)F)cc32)CC1
Activity [29]: inactive

C/C1=C/C(=O)O[C@@H]2C[C@@H](CC[C@H](C)/C=C\C=C\CC1)O[C@@](O)([C@@H]1CSC(=O)N1)C2
Activity [30]: Active

CC[C@@]1([C@@H]2O[C@@H]([C@H]3O[C@@](O)(CO)[C@H](C)C[C@@H]3C)C[C@@H]2C)CC[C@H]([C@]2(C)CC[C@]3(C[C@H](O)[C@@H](C)[C@@H]([C@@H](C)[C@@H](OC)[C@H](C)C(=O)O)O3)O2)O1
Activity [31]: Active

C[C@H]1c2cccc(O)c2C(=O)C2=C(O)[C@]3(O)C(=O)C(C(N)=O)=C(O)[C@@H](N(C)C)[C@@H]3[C@@H](O)[C@@H]21
Activity [32]: inactive

CC[C@@H](C)[C@@H]1NC(=O)[C@@H]2CCCN2C(=O)[C@H](Cc2ccccc2)N(C)C(=O)[C@H](Cc2ccccc2)NC(=O)[C@H](C(C)C)N(C)C(=O)[C@@H]([C@H](C)CC)OC(=O)[C@H](C(C)(C)O)N(C)C(=O)[C@H](CC(C)C)NC(=O)[C@H](C(C)C)N(C)C1=O (cyclo(F[NMeF]P[aIle][NMeV]L[NMeVal(β-OH)][X1][NMeV]))
Activity [33]: inactive
